Measurements published in ChEMBL document CHEMBL2021845, “Targeting anthracycline-resistant tumor cells with synthetic aloe-emodin glycosides” (ACS Med Chem Lett, 2011).
Calls of active or inactive are those of the source. The rule behind the calls is not given here.

Columns and labels:
MOLT-4 = assay: Cytotoxicity against human MOLT4 cells after 24 hrs by XTT assay; type: functional, cell-based; conditions: MOLT-4, 24 h
OVCAR-3 [1] = assay: Cytotoxicity against human OVCAR3 cells after 24 hrs by XTT assay; type: functional, cell-based; conditions: OVCAR-3, 24 h
MCF7 [2] = assay: Cytotoxicity against human MCF7 cells after 24 hrs by XTT assay; type: functional, cell-based; conditions: MCF7, 24 h
SK-OV-3 [3] = assay: Cytotoxicity against human SKOV3 cells after 24 hrs by XTT assay; type: functional, cell-based; conditions: SK-OV-3, 24 h
[4] = Cytotoxicity against human NAR cells after 24 hrs by XTT assay; type: functional, cell-based
OVCAR-3 [5] = assay: Cytotoxicity against human OVCAR3 cells assessed as cell viability at 20 uM after 24 hrs by XTT assay; type: functional; conditions: OVCAR-3, 24 h, read-out: Activity
MCF7 [6] = assay: Cytotoxicity against doxorubicin-resistant human MCF7 cells assessed as cell viability at 20 uM after 24 hrs by XTT assay; type: functional; conditions: MCF7, 24 h, read-out: Activity
SK-OV-3 [7] = assay: Cytotoxicity against human SKOV3 cells assessed as cell viability at 20 uM after 24 hrs by XTT assay; type: functional; conditions: SK-OV-3, 24 h, read-out: Activity
NAR [8] = assay: (§1) Cytotoxicity against doxorubicin-resistant human NAR cells assessed as cell viability at 100 uM after 24 hrs by XTT assay; type: functional
In short: (§2)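 NAR ovarian cancer cells with P-glycoprotein efflux pump overexpression; 24 h exposure to compound up to 100 μM; cell viability read-out.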

Nucleic Acid [9] = assay: Binding affinity to Escherichia coli pBR322 DNA assessed as DNA migration at 20 uM after 15 mins by agarose gel electrophoresis; type: nucleic-acid assay
In short: (§3)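 Supercoiled plasmid pBR322 DNA was preincubated with compound at 200 or 20 μM. Samples were run on a 1% agarose gel for 4 h at 70 V and stained with ethidium bromide. Unwinding was judged qualitatively from the shift in migration of supercoiled DNA against a no-drug lane.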

Nucleic Acid [10] = assay: Binding affinity to Escherichia coli pBR322 DNA assessed as DNA migration at 200 uM after 15 mins by agarose gel electrophoresis; type: nucleic-acid assay; in short: as §3
OVCAR-3 [11] = assay: Cytotoxicity against human OVCAR3 cells assessed as induction of cell death at 10 uM after 24 hrs by trypan blue dye exclusion test; type: functional, cell-based
In short: (§4)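 Cells were incubated with 10 μM compound for 24 h. A trypan blue dye exclusion test in cell suspension then counted total and dye-stained (dead) cells against an untreated control.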

[12] = Cytotoxicity against human lymphocytes assessed as cell viability at 20 uM after 24 hrs by XTT assay relative to untreated control; type: cell-based, Lymphocyte; conditions: read-out: Activity
In short: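 Normal human lymphocyte samples from two individuals; 24 h incubation with compound at 20 μM; viability expressed relative to an untreated cell control.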

[13] = Toxicity in Wistar rat erythrocytes assessed as hemolysis at 50 uM after 1 hr; type: cell-based, Erythrocyte; conditions: read-out: Activity
[14] = Drug uptake in doxorubicin-resistant human NAR cell plasma membrane at 5 uM after 2 hrs by confocal microscopic analysis; type: ADME, cell-based
In short: (§5)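 P-gp-overexpressing NAR ovarian cancer cells were incubated with 5 μM compound for 2 h, then fixed in paraformaldehyde. Plasma membranes were stained with carbocyanine tracer DiD. Confocal imaging used Ex/Em 488/525 nm for the drug and 640/685 nm for DiD, to localize drug in membrane versus cell interior.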

NAR [15] = assay: Cytotoxicity against human NAR cells assessed as induction of cell death at 10 uM after 24 hrs by trypan blue dye exclusion test; type: functional, cell-based; in short: as §4
Nucleic Acid [16] = assay: Binding affinity to Escherichia coli pBR322 DNA assessed as DNA unwinding at 5 to 10 uM after 15 mins by agarose gel electrophoresis; type: nucleic-acid assay
[17] = as §1; type: functional; conditions: read-out: Activity; in short: as §2
[18] = Cytotoxicity against human lymphocytes assessed as cell viability after 3 hrs by XTT assay relative to untreated control; type: cell-based; conditions: Lymphocyte
In short: (§6)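 Normal human lymphocytes from two individual donors were exposed to compound for 24 h or for a 3 h incubation. Viability was expressed relative to an untreated-cell control, and IC50 was derived per blood sample.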

[19] = Cellular uptake in doxorubicin-resistant human NAR cells at 5 uM after 2 hrs by confocal microscopic analysis; type: ADME, cell-based; in short: as §5
[20] = Cytotoxicity against human lymphocytes assessed as cell viability after 24 hrs by XTT assay relative to untreated control; type: cell-based; conditions: Lymphocyte; in short: as §6

Compound | IC50 (MOLT-4) [µM] | IC50 (OVCAR-3 [1]) [µM] | IC50 (MCF7 [2]) [µM] | IC50 (SK-OV-3 [3]) [µM] | IC50 [4] [µM] | viability at 20 µM (OVCAR-3 [5]) [%] | viability at 20 µM (MCF7 [6]) [%] | viability at 20 µM (SK-OV-3 [7]) [%] | Activity (Nucleic Acid [10]) | Activity (OVCAR-3 [11]) | viability at 24 h, 20 µM [12] [%] | hemolysis at 1 h, 50 µM [13] [%] | Activity (NAR [15]) | Activity (Nucleic Acid [16]) | other results
COc1cccc2c1C(=O)c1c(O)c3c(c(O)c1C2=O)C[C@@](O)(C(=O)CO)C[C@@H]3O[C@H]1C[C@H](N)[C@H](O)[C@H](C)O1 [DOXORUBICIN] | 0.2 | > 20 | > 20 | > 20 | > 100 | 61 | 83 | 63 | Active | inactive | 100 | 2 | inactive | – | Activity (NAR [8]): inactive; Activity (Nucleic Acid [9]): Active; Drug uptake [14]: Active
C[C@H]1O[C@@H](OCc2cc(O)c3c(c2)C(=O)c2cccc(O)c2C3=O)C[C@@H](N)[C@@H]1O | 7.6 | 6.4 | 11.9 | > 20 | > 100 | – | – | 92 | inactive | – | – | – | – | inactive | –
C[C@@H]1O[C@@H](OCc2cc(O)c3c(c2)C(=O)c2cccc(O)c2C3=O)C[C@@H](N)[C@H]1O | 5.4 | 15.7 | 12.7 | 13.5 | 18 | – | – | – | inactive | – | – | – | – | inactive | –
O=C1c2cccc(O)c2C(=O)c2c(O)cc(CO)cc21 [ALOE-EMODIN] | > 20 | > 20 | > 20 | > 20 | > 100 | – | 77 | 98 | inactive | – | 77 | 0 | – | – | viability at 100 µM [17]: 78%
C[C@H]1O[C@@H](OCc2cc(O)c3c(c2)C(=O)c2cccc(O)c2C3=O)C[C@H](N)[C@@H]1O | 12.8 | > 20 | > 20 | > 20 | 28.3 | 60 | 83 | 84 | inactive | – | – | – | – | inactive | –
C[C@@H]1O[C@@H](OCc2cc(O)c3c(c2)C(=O)c2cccc(O)c2C3=O)C[C@H](N)[C@H]1O | 5.8 | 5.2 | 7.1 | 6.9 | 8.6 | – | – | – | inactive | Active | – | 3 | Active | inactive | IC50 [18]: 3 µM; Drug uptake [19]: Active; IC50 [20]: 3 µM
